This is an account of results in ChEMBL document CHEMBL3351723, “New derivatives of lupane triterpenoids disturb breast cancer mitochondria and induce cell death” (Bioorg Med Chem, 2014).

Active and inactive are the calls of the source. The calls are words filed in the database; no cut-off is given here.

For series [1], the system named is BJ. Briefly: Cytotoxicity against human BJ cells at 0.125 to 2 ug/ml after 1 to 5 days by sulforhodamine B assay. Format: cell-based. An outline of the steps: (§1)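 Non-tumor cells seeded at 2×10^4 cells/ml and treated 24 h after seeding, in high-glucose DMEM with pyruvate, 10% FBS and penicillin-streptomycin, 37°C, 5% CO2. Compound exposure 0.125–2 μg/ml for 1, 3 and 5 days, with vehicle controls. Cells fixed and stained with sulforhodamine B for total cell mass. Data given as % of untreated control at each time point; five independent experiments.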
Background: In SRB staining, fixed cells bind dye roughly in proportion to their protein.

Series [2] is described as follows: Cytotoxicity against human MCF12A cells at 0.125 to 2 ug/ml after 1 to 5 days by sulforhodamine B assay. The note with it: mcf-12a. The series is classed as cell-based. The method, boiled down:
as §1

In series [3] the test system is MDA-MB-231. The series can be described thus: Cytotoxicity against human MDA-MB-231 cells at 0.125 to 2 ug/ml after 1 to 5 days by sulforhodamine B assay. Format: functional, cell-based. The method, boiled down:
(§2)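 Sulforhodamine B growth assay in high-glucose DMEM with 10% FBS. Cancer cells seeded at 1×10^4 cells/ml; compound (0.125–2 μg/ml) added 24 h after seeding and left for 1, 3 or 5 days. Cells fixed, total mass stained. Expressed as % of untreated cells at the same time point. Mean ± SEM, five independent experiments.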

Series [4] deals with Hs-578T. The series can be described thus: Cytotoxicity against human Hs578T cells at 0.125 to 2 ug/ml after 1 to 5 days by sulforhodamine B assay. Format: functional, cell-based. The method, boiled down: as §2
The nature of series [5]: Cell cycle arrest against human Hs578T cells assessed as decrease in cells at S phase at 0.5 ug/ml after 24 to 48 hrs by propidium iodide staining based flow cytometry. The note with it: Hs-578T. Format: functional. An outline of the steps:
(§3)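 Log-phase Hs578T cells exposed 24 and 48 h to 0.5 μg/ml. Adherent plus floating cells fixed in cold 70% ethanol, kept overnight at -20°C, washed into PBS-T (132 mM NaCl, 4 mM KCl, 1.2 mM NaH2PO4, 0.1% Tween). Treated with 20 μg/ml RNase for 45 min at 37°C, then propidium iodide for 30 min at 37°C. Phase percentages read by flow cytometry. Mean ± SEM, 5 experiments.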

Series [6] concerns MCF7. Briefly: Cytotoxicity against human MCF7 cells at 0.125 to 2 ug/ml after 1 to 5 days by sulforhodamine B assay. Format: functional, cell-based. An outline of the steps: as §2
The nature of series [7]: Cell cycle arrest against human Hs578T cells assessed as increase in cells at G0/G1 phase at 0.5 ug/ml after 24 to 48 hrs by propidium iodide staining based flow cytometry. Format: functional. To be noted: Hs-578T. An outline of the steps: as §3
Series [8] concerns Hs-578T. The series can be described thus: Cytotoxicity against human Hs578T cells at 0.125 to 2 ug/ml incubated for 6 hrs folowed by drug wash out and fresh medium addition and measured 5 days after wash out. The series is classed as functional, cell-based.
Series [9] is described as follows: Cell cycle arrest against human Hs578T cells assessed as decrease in cells at G2/M phase at 0.5 ug/ml after 24 to 48 hrs by propidium iodide staining based flow cytometry. Format: functional. To be noted: Hs-578T. The method, boiled down:
as §3
(A flow cytometer gives signals particle by particle.)

For series [10], the system named is MDA-MB-231. Briefly: Cytotoxicity against human MDA-MB-231 cells at 0.125 to 2 ug/ml after 1 to 5 days by sulforhodamine B assay in presence of taxol. Format: functional, cell-based.
Series [11] deals with MCF7. Briefly: Cytotoxicity against human MCF7 cells at 0.125 to 2 ug/ml after 1 to 5 days by sulforhodamine B assay in presence of taxol. The series is classed as functional, cell-based.
Series [12] relates to Hs-578T. Briefly: Cytotoxicity against human Hs578T cells at 0.125 to 2 ug/ml after 1 to 5 days by sulforhodamine B assay in presence of taxol. The series is classed as functional, cell-based.

For the molecule `C=C(C)[C@@H]1CC[C@]2(COC(=O)CCC[n+]3ccc(N(C)C)cc3)CC[C@]3(C)[C@H](CC[C@@H]4[C@@]5(C)CC[C@H](OC(=O)CCC[n+]6ccc(N(C)C)cc6)C(C)(C)[C@@H]5CC[C@]43C)[C@@H]12.[Br-].[Br-]`, the Activity entry in series [1] and in series [2] was “Toxic” throughout. Moreover, the inhibition entry in series [3], in [4], in series [5], in series [6] and in series [8] was “Active” in each case. The outcome in series [7] was Active.
`C=C(C)[C@@H]1CC[C@]2(COC(=O)C[n+]3ccc(C)cc3C)CC[C@]3(C)[C@H](CC[C@@H]4[C@@]5(C)CC[C@H](OC(=O)C[n+]6ccc(C)cc6C)C(C)(C)[C@@H]5CC[C@]43C)[C@@H]12.[Cl-].[Cl-]`: the Activity result in series [1] and in series [2] was “Toxic” each time. Further, the inhibition entry in [5] and in [8] was “Active” in each case. The “G0/G1 cell cycle arrest” value in series [7] is “Active”.
Consider `C=C(C)[C@@H]1CC[C@]2(COC(=O)C(C)[n+]3ccc(N(C)C)cc3)CC[C@]3(C)[C@H](CC[C@@H]4[C@@]5(C)CC[C@H](OC(=O)C(C)[n+]6ccc(N(C)C)cc6)C(C)(C)[C@@H]5CC[C@]43C)[C@@H]12.[Cl-].[Cl-]` (some centres not stated), for which the Activity entry in [1] and in series [2] was “Toxic” throughout. The inhibition entry in [9], in [10], in [11], in series [5], in series [12] and in [8] was “Active” in each case. The result in series [7] was Active.
